One may read the IC50 as the point on the concentration scale where inhibition reaches its midpoint.

Each structure is given as a SMILES string.

Type in all cases: cell-based, human
The test system of data set [1] is HCT116 cells. Description: MTT cytotoxicity assay, HCT116. The following applies: for IC50: read-out: IC50 HCT116 cells, 72 h. Summed up: (§1)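 Cells seeded at 5 × 10^3 per well in 96-well plates and left overnight: A549 and HCT116 in RPMI-1640, LO2 in DMEM. Medium replaced with test compound at 100, 50, 25, 12.5, 6.25, 3.125 or 1.5625 μM for 72 h; medium-only control. MTT (5 mg/mL) added for 4 h, formazan dissolved in DMSO, OD read at 490 nm; IC50 derived.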

Data set [2] has as its system HCT116 cells. Description: Cell cycle analysis by flow cytometry. The note with it: HCT116, 10 μM, 24 h. Summed up:
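HCT116 cells in log phase were seeded at 1 × 10^6 per well in six-well plates and grown 24 h at 37 °C. They were PBS-washed, given fresh medium with 10 μM test compound for 24 h, trypsinised and washed in cold PBS. Cells were fixed in 70% ethanol at −20 °C for 48 h, treated with RNase A at 37 °C for 30 min, then PI for 30 min at RT in the dark. Flow cytometry DNA content was model-fitted into cell-cycle phases.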
A general note: In flow cytometry, cells or beads pass a laser one at a time.

In another data set the test system is LO2 cells. Description: MTT cytotoxicity assay, LO2 normal hepatocytes. The note with it: read-out: IC50 LO2 cells, 72 h, normal hepatocyte cell line. Summed up: as §1
The next data set concerns A549 cells. Description: MTT cytotoxicity assay, A549. The note with it: read-out: IC50 A549 cells, 72 h. Put shortly:
as §1
(Tetrazolium dyes change colour on reduction, which living cells bring about.)

In the case of `N.N.[Cl][Pt][Cl]` [cisplatin, reference compound], the IC50 in the data set with HCT116 cells [1] amounted to 5.7 µM; with LO2 cells, 0.7 µM; with A549 cells, 7.5 ± 0.7 µM. Also, the “cell cycle blocking effect” value in the data set on HCT116 cells [2] was “mainly blocked the cell cycle in the S phase”.

`O=C1[O][Pt]2([NH][C@@H]3CCCC[C@H]3[NH]2)[O]C1=O` [oxaliplatin, reference compound]: the results for the IC50 with HCT116 cells [1], in the data set with LO2 cells and in the data set on A549 cells were 8.3 ± 0.4 µM, 2.3 ± 0.3 µM and 3.2 ± 0.2 µM, respectively. In addition, the “cell cycle blocking effect” value with HCT116 cells [2] is given as “blocked it in the G1/S/G2 phase with comparable effects”.

On to `Clc1ccc([O][Ga]([O]c2ccc(Cl)c3cccnc23)[O]c2ccc(Cl)c3cccnc23)c2ncccc12` [CP-3, [Ga(ClQL)3]], for which the “cytotoxicity against HCT116 cells” value with HCT116 cells [1] (at 25 μM, 72 h) is 91.98%. The IC50 with HCT116 cells [1] came to 2 ± 0.3 µM; in the data set with LO2 cells, 23.3 ± 5.3 µM; in the data set on A549 cells, 8.7 ± 0.8 µM.

Regarding `c1cnc2c([O][Ga]([O]c3cccc4cccnc34)[O]c3cccc4cccnc34)cccc2c1` [CP-1, [Ga(HQL)3]], the IC50 in the data set on HCT116 cells [1] turned out to be 1.2 ± 0.2 µM; in the data set on LO2 cells, 8 ± 1 µM; with A549 cells, 3.8 ± 1.1 µM.

As to `Cc1ccc2cccc([O][Ga]([O]c3cccc4ccc(C)nc34)[O]c3cccc4ccc(C)nc34)c2n1` [CP-2, [Ga(MQL)3]], the IC50 is 4.7 ± 0.7 µM in the data set on HCT116 cells [1], 3.3 ± 0.5 µM in the data set with LO2 cells and 6.1 ± 0.8 µM with A549 cells.

Values taken from publication PMC9948165 (ACS Omega, 2023).
